# The list is not random: actives were taken first. Their share in the collection is about 3.1%.
# hERG protect: compounds protecting human hERG from proarrhythmic drug block. Q12809. CHO-hERG, FluxOR thallium flux, dofetilide IC70 present. activation (rescue from dofetilide block), less the hit threshold, % at 10 µM. actives 0.51% (n = 310,000). AID 1511;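 active = activation above the mean of controls blocked by dofetilide plus 5 SD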;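 also: thallium influx through hERG after potassium depolarization seen as dye fluorescence rise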
# KCNK3 block: human KCNK3 channel inhibition, primary screen. O14649. CHO-KCNK3 thallium flux, FluxOR fluorescence; hits give low values. B-score at 10 µM. actives 0.84% (n = 340,000);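 active = B-score under library mean minus 4 SD, starting fluorescence ratio at most library mean plus 5 SD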;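 also: more negative B-score means stronger inhibition of thallium flux through KCNK3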
# Target sequence (O14649 whole entry, looked up): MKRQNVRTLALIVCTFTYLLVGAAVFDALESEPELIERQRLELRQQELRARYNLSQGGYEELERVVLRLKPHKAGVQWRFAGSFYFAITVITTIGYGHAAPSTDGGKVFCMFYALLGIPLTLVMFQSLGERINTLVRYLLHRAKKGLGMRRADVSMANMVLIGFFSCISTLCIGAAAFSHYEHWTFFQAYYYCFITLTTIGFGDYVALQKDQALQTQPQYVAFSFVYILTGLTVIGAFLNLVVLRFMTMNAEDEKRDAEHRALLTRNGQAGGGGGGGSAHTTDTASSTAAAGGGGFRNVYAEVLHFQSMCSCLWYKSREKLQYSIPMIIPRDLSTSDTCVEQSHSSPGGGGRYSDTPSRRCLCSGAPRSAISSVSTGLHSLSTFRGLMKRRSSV
# KCNK9 inh: inhibitors of human KCNK9 two-pore domain potassium channel | Q9NPC2 | HEK293 KCNK9, FluxOR thallium flux fluorescence; hits give low values | B-score at 10 µM | actives 1.2% (n = 310,000) | AID 488922;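 active = ratio B-score over 3 SD below the library mean, with starting fluorescence within 5 SD of its mean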;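 also: negative B-score means less thallium flux so channel inhibition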
# KCNQ1 act: human KCNQ1 channel potentiation or activation. P51787. CHO-K1 KCNQ1, thallium flux FluxOR fluorescence; hits give high values. B-score at 10 µM. actives 0.35% (n = 310,000). AID 2648;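 active = fluorescence ratio B-score, a plate-corrected score, at least three library SD, with initial intensity B-score within 5 SD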
#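 assay system = CHO-K1 cells stably expressing KCNQ1 | medium = assay buffer, equal DMSO in all wells | timing = 37 °C overnight plating, 90-min dark dye load, 20-min compound pretreatment | measured by = kinetic FluxOR thallium fluorescence, 10-s 1-Hz baseline, 110-s post-stimulus read | measure = fluorescence change relative to baseline, converted to B score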
# KCNQ1 block: inhibitors of human KCNQ1 potassium channel; B-score at 10 µM; actives 1.3% (n = 310,000); P51787; CHO-K1 KCNQ1, FluxOR thallium flux fluorescence; hits give high values;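 active = compounds whose thallium flux B-score, printed positive for inhibition, exceeds three library SD while starting fluorescence stays within three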;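 also: channel opened by potassium depolarization with thallium stimulus after 20 min compound exposure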
# The depositor's hits bear a star; i = inactive; · = not tested or not shown.
SMILES,hERG protect,KCNK3 block,KCNK9 inh,KCNQ1 act,KCNQ1 block
COc1ccc(N(C(=O)c2snc(C(N)=O)c2N)C(C(=O)NC2CCCC2)c2cccs2)c(OC)c1 (stereo unspecified),-9,i,i,i,i
CCOc1ccc(Br)cc1S(=O)(=O)Nc1ccc(NC(=O)c2ccccc2C)cc1,-11,i,-7.4*,i,i
Cc1cc(/C=C(\C#N)c2nc3ccccc3[nH]2)c(C)n1C,-6,i,i,i,i
O=S(=O)([N-]c1nc2ccccc2nc1-[n+]1ccc(CCCc2ccccc2)cc1)c1cccs1,-11,i,-6.8*,i,i
O=C(NCCN1CCN(Cc2ccccc2)CC1)Nc1cc(Cl)cc(Cl)c1,-24,i,i,i,6*
CCCCCNCC(=O)Nc1cc(C(F)(F)F)ccc1OCCOC,-11,i,-8.5*,i,i
CC(C)c1ccc2c(c1)C(c1cccs1)=NNC(c1ccncc1)=N2,-5,i,-7.4*,i,i
O=C(Nc1ccccc1Cl)C1C(c2ccccc2)C1(Cl)Cl (stereo unspecified),-11,i,i,i,6*
CCOC(=O)c1c(NC(=O)C2=COCCO2)sc2c1CCN(C(=O)OC)C2,-12,i,i,i,i
CCC(=O)Nc1c(C#N)c2nc3ccccc3nc2n1-c1ccc(C)cc1,·,i,·,·,·
O=C(Nc1ccc(Cl)cc1)Nn1cnnc1,5.7*,i,i,i,i
Oc1ccc(-c2nc(=S)[nH][nH]2)cc1,-7,i,i,i,i
Cc1ccc(C(C)C)c(OCC(O)CN2CCc3ccccc3C2)c1 (stereo unspecified),-20,i,i,i,6*
COc1ccc(/C=N/NC(=O)c2nc(-c3ccccc3)cc(-c3ccccc3)n2)cc1,-10,i,-7.1*,i,10*
CCOc1ccc(NC(=O)c2ccc3c(c2)C(=O)N(Cc2ccncc2)C3=O)cc1,·,i,·,·,·
CCCCN(C(=O)c1ccc(NC2CC2)c([N+](=O)[O-])c1)c1c(N)n(CC(C)C)c(=O)[nH]c1=O,·,i,·,·,·
O=C(CCn1c(=O)oc2ccccc21)Nc1nc2ccccc2s1,-11,i,-7.2*,i,i
CCC(=O)N(CCc1ccccc1)Cc1cc2cc3c(cc2[nH]c1=O)OCO3,-11,i,i,i,i
Cc1cc(C)n(CCC(=O)N/N=C/c2ccc(Br)c([N+](=O)[O-])c2)n1,-17,i,i,i,6*
CNC(=O)c1ccc(NC(=O)CN2c3cccc4cccc(c34)S2(=O)=O)cc1,14*,i,i,i,i
O=C(Nc1ccc(C(=O)N2CCCCC2)cc1)C1CCCCC1,9.1*,i,i,i,i
CC1(NC(=O)Nc2cc([N+](=O)[O-])ccc2O)CCS(=O)(=O)C1 (stereo unspecified),·,i,·,·,·
CCc1nnc(NC(=O)CCC2CCCCC2)s1,-3,i,i,i,i
Cc1ccccc1-n1nc(CSc2nc3ccccc3[nH]2)c(-c2ccccc2)c1N,-18,i,i,i,i
CCN(CC(=O)NCc1cccs1)C(=O)c1ccc(-c2ccccc2F)o1,·,i,·,·,·
SMILES,hERG protect,KCNK3 block,KCNK9 inh,KCNQ1 act,KCNQ1 block
CCOc1ccccc1/C=N/NC(=O)c1nnn(-c2nonc2N)c1CN1CCCC1,-6,i,i,i,i
CC1CCN(C(=O)c2ccc(CNS(=O)(=O)c3ccc(C(C)(C)C)cc3)cc2)CC1,·,i,·,·,·
CCn1c(Cn2nnc(-c3ccccc3)n2)nnc1SCC(=O)Nc1cccc(C(C)=O)c1,-4,i,i,i,i
CCCCCCCCCC(=O)NNC(=O)c1c(O)c2ccccc2n(CCC)c1=O,-11,i,i,i,i
CCN1CCN(c2nc(-c3cccs3)nc3ccccc23)CC1,-13,i,i,i,i
CCCC[C@@H]1C[C@H]1[C@@H](NC(=O)c1cccs1)c1ccc(C(F)(F)F)cc1,-15,·,-7.3*,i,i
CCCCC(Nc1ncnc2ccccc12)C(=O)O (stereo unspecified),-10,i,i,16*,i
